According to publication PMC3253719 (Anesthesia and Analgesia, 2010):
Where two headings read alike, the source gives them in different places.

How the values were obtained:
rat CB2 receptor [1] = target: T1, rat CB2 receptor (Rattus norvegicus, UniProt Q9QZN9); assay: GTPγ[35S] functional assay, rat CB2; type: biochemical
T1 sequence (Q9QZN9 1-360): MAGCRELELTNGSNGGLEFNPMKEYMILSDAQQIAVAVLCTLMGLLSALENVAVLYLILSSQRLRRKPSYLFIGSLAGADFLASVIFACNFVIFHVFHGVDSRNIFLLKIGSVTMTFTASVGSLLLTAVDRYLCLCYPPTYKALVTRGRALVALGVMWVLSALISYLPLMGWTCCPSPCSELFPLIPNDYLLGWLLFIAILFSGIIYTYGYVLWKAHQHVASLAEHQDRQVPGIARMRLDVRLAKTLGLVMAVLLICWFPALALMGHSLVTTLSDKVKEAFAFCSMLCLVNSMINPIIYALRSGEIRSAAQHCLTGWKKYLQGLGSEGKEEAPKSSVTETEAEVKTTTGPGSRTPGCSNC

rat CB2 receptor [2] = target: T1, rat CB2 receptor; assay: cAMP activation assay, rat CB2; type: cell-based
rat CB1 receptor [3] = target: T2, rat CB1 receptor (Rattus norvegicus, UniProt P20272); assay: cAMP activation assay, rat CB1; type: cell-based
human CB1 receptor [4] = target: T3, human CB1 receptor (Homo sapiens, UniProt P21554); assay: Radioligand competitive binding assay, human CB1; details: Mean Ki Human CB1, [3H]CP 55,940 was used (footnote b)
rat CB1 receptor [5] = target: T2, rat CB1 receptor; assay: Radioligand competitive binding assay, rat CB1
naïve rats [6] = details: 15 mg/kg IP; historical data ref 24; cited from earlier work
[7] = system: paclitaxel-treated CB2^+/+ mice; assay: Tactile allodynia, paclitaxel-induced neuropathic pain model in CB2^+/+ mice; type: in vivo, mouse; details: 10 mg/kg IP
Procedure, shortened: (§1)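 Male CB2+/+ or CB2−/− mice (20–25 g), bred and genotyped in-house, were used in a paclitaxel-induced neuropathy model. Once allodynia was established, the test compound was given at 10 mg/kg IP. Tactile paw-withdrawal thresholds were measured with von Frey filaments after ≥30 min acclimation on a wire-mesh floor; n = 5 per group.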

human CB2 receptor [8] = target: T4, human CB2 receptor (Homo sapiens, UniProt P34972); assay: Radioligand competitive binding assay, human CB2
human CB2 receptor [9] = target: T4, human CB2 receptor; assay: GTPγ[35S] functional assay, human CB2; type: biochemical
rat CB2 receptors [10] = assay: Erk1/2; type: cell-based
human CB1 receptor [11] = target: T3, human CB1 receptor; assay: GTPγ[35S] functional assay, human CB1; type: biochemical
paclitaxel-treated rats = assay: Tactile allodynia, paclitaxel-induced neuropathic pain model in rats; type: in vivo, rat; details: IP
Procedure, shortened: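 Male Sprague-Dawley rats (120–150 g) received paclitaxel 1.0 mg/kg IP daily for 4 days (cumulative 4 mg/kg) in 10% Cremophor EL in saline, 1 mL/kg. Baseline was taken on day 0, then daily von Frey hind-paw thresholds (≥30 min acclimation on wire mesh) until neuropathy was confirmed. The test compound was given IP, compared with vehicle-treated rats; n = 5 per group. Values were expressed as %MPE and AUC.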

[12] = system: paclitaxel-treated CB2^−/− mice; assay: Tactile allodynia, paclitaxel-induced neuropathic pain model in CB2^−/− mice; type: in vivo, mouse; details: 10 mg/kg IP
Procedure, shortened: as §1

rat CB2 receptor [13] = target: T1, rat CB2 receptor; assay: Radioligand competitive binding assay, rat CB2
[14] = system: rats with spinal nerve ligation; assay: Tactile allodynia, lumbar 5-6 spinal nerve ligation neuropathic pain model; type: in vivo, rat; details: for Effect on tactile allodynia: several doses
Procedure, shortened: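 Male Sprague-Dawley rats (120–150 g). Under isoflurane in 100% O2, the left L6 transverse process was removed and the left L5 and L6 spinal nerves were tightly ligated with 6-0 silk. Neuropathy was confirmed by daily von Frey paw-withdrawal thresholds after ≥30 min acclimation on wire mesh. Compounds were given IP; AM630 (5 mg/kg IP) was given 15 min before the test compound. n = 6–12 per group.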

rat CB1 receptor [15] = target: T2, rat CB1 receptor; assay: GTPγ[35S] functional assay, rat CB1; type: biochemical
central nervous system = details: IP; cited from earlier work
naïve rats [16] = assay: Open-field chamber testing; type: in vivo, rat; details: 1 mg/kg IP
human CB2 receptors = details: cited from earlier work
rat CB2 receptors [17] = details: cited from earlier work
rat CB2 receptors [18] = details: cited from earlier work; remark: listed apart in the source
human CB2 receptor [19] = target: T4, human CB2 receptor; details: cited from earlier work
human CB2 receptor [20] = target: T4, human CB2 receptor; details: cited from earlier work; remark: listed apart in the source
mouse CB2 receptors = details: cited from earlier work
human CB2 receptor [21] = target: T4, human CB2 receptor; details: cited from earlier work; remark: listed apart in the source
human CB2 receptor [22] = target: T4, human CB2 receptor; details: cited from earlier work; remark: listed apart in the source
[23] = system: rodents with spinal nerve ligation; details: cited from earlier work

T2 sequence (P20272 whole entry): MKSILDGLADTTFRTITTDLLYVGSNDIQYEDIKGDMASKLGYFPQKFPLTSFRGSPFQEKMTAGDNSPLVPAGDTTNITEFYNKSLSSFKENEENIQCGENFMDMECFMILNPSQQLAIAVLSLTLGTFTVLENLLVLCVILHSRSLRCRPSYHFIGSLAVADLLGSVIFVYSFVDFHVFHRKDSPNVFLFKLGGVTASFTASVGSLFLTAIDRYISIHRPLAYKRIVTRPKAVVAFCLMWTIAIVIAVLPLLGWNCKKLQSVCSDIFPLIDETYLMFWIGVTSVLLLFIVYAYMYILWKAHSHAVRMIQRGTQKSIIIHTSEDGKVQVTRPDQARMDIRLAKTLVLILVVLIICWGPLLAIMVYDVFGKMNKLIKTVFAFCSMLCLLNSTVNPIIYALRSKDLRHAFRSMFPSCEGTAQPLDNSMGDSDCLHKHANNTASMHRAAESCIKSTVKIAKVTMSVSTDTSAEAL
T4 sequence (P34972 whole entry): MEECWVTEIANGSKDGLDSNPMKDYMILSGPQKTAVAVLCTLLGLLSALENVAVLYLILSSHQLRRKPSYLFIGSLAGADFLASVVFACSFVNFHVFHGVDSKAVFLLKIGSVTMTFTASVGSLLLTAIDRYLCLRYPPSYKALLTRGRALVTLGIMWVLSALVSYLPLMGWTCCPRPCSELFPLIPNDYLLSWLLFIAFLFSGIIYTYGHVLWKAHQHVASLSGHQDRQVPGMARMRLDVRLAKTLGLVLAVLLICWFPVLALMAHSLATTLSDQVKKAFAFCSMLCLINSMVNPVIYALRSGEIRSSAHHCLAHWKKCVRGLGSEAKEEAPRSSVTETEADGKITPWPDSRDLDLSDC
T3 sequence (P21554 whole entry): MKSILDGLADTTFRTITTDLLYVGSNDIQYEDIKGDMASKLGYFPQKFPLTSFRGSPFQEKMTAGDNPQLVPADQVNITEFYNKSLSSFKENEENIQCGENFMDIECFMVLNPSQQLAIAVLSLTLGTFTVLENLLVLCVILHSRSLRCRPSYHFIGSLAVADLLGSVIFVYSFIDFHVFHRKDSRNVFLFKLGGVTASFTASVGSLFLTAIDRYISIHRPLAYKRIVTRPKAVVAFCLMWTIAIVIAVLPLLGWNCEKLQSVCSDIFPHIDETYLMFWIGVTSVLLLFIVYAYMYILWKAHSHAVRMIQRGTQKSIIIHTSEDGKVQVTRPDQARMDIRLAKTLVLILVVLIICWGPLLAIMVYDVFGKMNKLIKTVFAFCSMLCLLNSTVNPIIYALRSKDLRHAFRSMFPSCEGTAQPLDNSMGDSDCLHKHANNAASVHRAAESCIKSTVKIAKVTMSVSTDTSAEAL

SMILES: CCCCCCC(C)(C)c1ccc([C@@H]2C[C@H](O)CC[C@H]2CCCO)c(O)c1 [CP 55,940, reference compound]
- Functional behaviour in GTPγ[35S] assay, rat CB2 (rat CB2 receptor [1]): agonist activity
- EC50 (rat CB2 receptor [1]; read-out: GTPγ[35S] functional assays Rat CB2 EC50, agonism): 2.3 ± 1.8 nM
- GTPγ[35S] functional assays Rat CB2 Emax (rat CB2 receptor [1]; relative to efficacy of CP 55,940): 112%
- Functional behaviour in cAMP activation assay, rat CB2 (rat CB2 receptor [2]): strong agonist activity
- cAMP activation assays Rat CB2 Emax (rat CB2 receptor [2]; forskolin 10 µM, NA = not active at 1 µM): 100%

SMILES: CCCCCCN1C(=O)/C(=N\NC(=O)c2ccccc2)c2ccccc21 [MDA19, N′-[(3Z)-1-(1-hexyl)-2-oxo-1,2-dihydro-3H-indol-3-ylidene]benzohydrazide]
- EC50 (rat CB1 receptor [3]): 814 ± 83 nM
- Functional behaviour in cAMP activation assay, rat CB1 (rat CB1 receptor [3]): agonist
- Emax (rat CB1 receptor [3]; read-out: cAMP activation assays Rat CB1 Emax): 89%
- Ki (human CB1 receptor [4]): 150 nM
- Ki (rat CB1 receptor [5]): 1130 ± 574 nM
- Effect on exploratory behavior (distance traveled, ambulatory time, vertical movements, zone entries) (naïve rats [6]): had no effect on exploratory behavior
- EC50 (rat CB2 receptor [1]): 19.7 ± 14 nM
- Functional behaviour in GTPγ[35S] assay, rat CB2 (rat CB2 receptor [1]): inverse agonist
- Emax (rat CB2 receptor [1]; read-out: GTPγ[35S] functional assays Rat CB2 Emax): -42%
- Effect on mechanical allodynia [7]: suppressed mechanical allodynia
- Time of peak effect for reversing mechanical allodynia [7]: 30 min
- Ki (human CB2 receptor [8]): 43.3 ± 10.3 nM
- EC50 (human CB2 receptor [9]): 83 ± 19 nM
- Functional behaviour in GTPγ[35S] assay, human CB2 (human CB2 receptor [9]): agonist
- Emax (human CB2 receptor [9]; read-out: GTPγ[35S] functional assays Human CB2 Emax): 65.4%
- Activation of Erk1/2 after PTX (rat CB2 receptors [10]; 200 ng/mL PTX 16 hours before 10 µM MDA19): blocked
- Functional behaviour in Erk1/2 activation (phosphorylation of Erk1/2) (rat CB2 receptors [10]; 10 µM, 30 minutes, CHO-rCB2 cells): behaved as an agonist and induced phosphorylation of Erk1/2
- Activation of Erk1/2 after AM630 (rat CB2 receptors [10]; 20 µM AM630 30 minutes before 10 µM MDA19): blocked
- EC50 (human CB1 receptor [11]): 922 ± 56 nM
- Functional behaviour in GTPγ[35S] assay, human CB1 (human CB1 receptor [11]): agonist
- Emax (human CB1 receptor [11]; read-out: GTPγ[35S] functional assays Human CB1 Emax): 64.5%
- Effect on mechanical allodynia (paclitaxel-treated rats; versus vehicle-treated rats): suppressed mechanical allodynia
- %MPE paw withdrawal threshold AUC versus vehicle (paclitaxel-treated rats; n = 5 per group): significantly different (P < 0.05)
- Functional behaviour in cAMP activation assay, rat CB2 (rat CB2 receptor [2]): no activity
- Effect on mechanical allodynia [12]: had no effect
- Ki (rat CB2 receptor [13]): 16.3 ± 2.1 nM
- Affinity ratio rat CB2 over rat CB1 (rat CB2 receptor [13]; from Ki values): ~70 fold
- Antiallodynic effects compared with 1 mg/kg WIN 55,212-2 IP ([14]; 15 mg/kg IP): not significantly different
- Antiallodynic effect, area under the curve ([14]; 15 mg/kg versus 5 mg/kg or vehicle): significantly (P < 0.01) greater antiallodynic effect
- Effect on tactile allodynia ([14]; IP): attenuated tactile allodynia in a dose-related manner
- Antiallodynic effect after pretreatment with AM630 ([14]; MDA19 10 mg/kg IP, AM630 5 mg/kg IP 15 minutes before, P < 0.05): significantly reversed
- Efficacy in attenuating tactile allodynia ([14]; after a 15 mg/kg dose IP): 70% ± 10%
- EC50 (rat CB1 receptor [15]): 427 ± 35 nM
- Functional behaviour in GTPγ[35S] assay, rat CB1 (rat CB1 receptor [15]): agonist
- Emax (rat CB1 receptor [15]; read-out: GTPγ[35S] functional assays Rat CB1 Emax): 54%

SMILES: Cc1c(C(=O)c2cccc3ccccc23)c2cccc3c2n1[C@H](CN1CCOCC1)CO3 [WIN 55,212-2, reference compound]
- Doses with adverse effects in the central nervous system (central nervous system): > 1 mg/kg
- Effect on exploratory behavior (distance traveled, ambulatory time, vertical movements, zone entries) (naïve rats [16]): significantly decreased exploratory behavior
- Adverse effects ([14]; 3 mg/kg IP): immobility and increased sensitivity to noise and handling
- Effect on tactile allodynia ([14]; IP): attenuated tactile allodynia in a dose-related manner
- ED50 tactile allodynia ([14]; IP, at 15 minutes, 95% CI = 0.5–0.9 mg/kg): 0.7 mg/kg

SMILES: COc1ccc2c(c1)c(CCN1CCOCC1)c(C)n2C(=O)c1cccc(Cl)c1Cl [L768242]
- Functional character at human CB2 (human CB2 receptors): protean agonists
- Functional character at rat CB2 (rat CB2 receptors [17]): protean agonists

SMILES: O=C(CCCN1CCC(O)(c2ccc(Cl)cc2)CC1)c1ccc(F)cc1 [haloperidol]
- Effect on exploratory behavior (distance traveled, ambulatory time, vertical movements, zone entries) (naïve rats [16]): significantly decreased exploratory behavior

SMILES: COc1ccc(C(=O)c2c(C)n(CCN3CCOCC3)c3cc(I)ccc23)cc1 [AM630, reference compound]
- Effect on paw withdrawal threshold, given alone ([14]; 5 mg/kg IP): had no effect

SMILES: CN1CCCCC1Cn1cc(C(=O)c2cc([N+](=O)[O-])ccc2I)c2ccccc21 (single isomer, unassigned; (+)) [(+)AM1241]
- Functional character at human CB2 (human CB2 receptors): protean agonists
- Functional character at rat CB2 (rat CB2 receptors [17]): protean agonists

SMILES: CN1CCCCC1Cn1cc(C(=O)c2cc([N+](=O)[O-])ccc2I)c2ccccc21 (centres unmarked) [AM1241, (2-iodo-5-nitrophenyl)-[1-(1-methylpiperidin-2-ylmethyl)-1H-indol-3-yl]methanone]
- Functional behaviour in cAMP inhibition assays, rat CB2 (rat CB2 receptors [18]): inverse agonist
- Functional behaviour in fluorometric image plate reader functional assays (human CB2 receptor [19]): apparent antagonist
- Functional behaviour in cyclase assays (human CB2 receptor [20]): neutral antagonist
- Functional behaviour in cyclase assays at lower forskolin concentrations (human CB2 receptor [20]; lower forskolin concentrations): agonist
- Functional behaviour in cAMP inhibition assays, mouse CB2 (mouse CB2 receptors): inverse agonist
- Functional behaviour in cAMP inhibition assays, human CB2 (human CB2 receptor [21]): agonist
- Functional behaviour in Erk activation assays (human CB2 receptor [22]): apparent agonist
- Effect on tactile allodynia [23]: attenuated tactile allodynia in a dose-related manner
